Test results reported in ChEMBL document CHEMBL3259588, “Anti-inflammatory drimane sesquiterpene lactones from an Aspergillus species” (Bioorg Med Chem, 2014).
Activity calls are given as the source filed them. No cut-off for these calls is given here.

Experiments:
Type in all cases: cell-based
[1] = (§1) Inhibition of TNF-alpha/IFN-gamma/IL-1beta-induced human CXCL10 (972 bp) promoter activity expressed in human DLD1 cells after 24 hrs by luciferase reporter assay; settings: DLD-1, 24 h
Procedure, shortened: (§2)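 DLD-1 in 24-well plates, switched to 0.5% FCS without antibiotics a day before lipofection (Lipofectamine 2000, 0.8 µg plasmid) with 972 bp CXCL10 promoter, NF-κB, GAS/Stat1 or ISRE luciferase reporters plus pRL-CMV. Stimulated 24 h with 10 ng/mL TNF-α, 10 ng/mL IFN-γ, 5 ng/mL IL-1β ± compound; Dual-Glo firefly/Renilla read. Stimulation-only = 100%; mean ± SEM, ≥3 experiments.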

DLD-1 [2] = experiment: as §1; procedure, shortened: as §2
[3] = Inhibition of TNF-alpha/IFN-gamma/IL-1beta-induced human CXCL10 (972 bp) promoter activity expressed in human DLD1 cells after 24 hrs by […]-driven luciferase reporter assay; settings: DLD-1, 24 h; procedure, shortened: as §2
[4] = biological target: T1, Signal transducer and activator of transcription 1-alpha/beta (Homo sapiens) (UniProt P42224); experiment: Inhibition of Stat1 (unknown origin)-induced human CXCL10 (972 bp) promoter activity expressed in TNF-alpha/IFN-gamma/IL-1beta-stimulated human DLD1 cells after 24 hrs by luciferase reporter assay; settings: DLD-1; procedure, shortened: as §2
T1 sequence (whole entry): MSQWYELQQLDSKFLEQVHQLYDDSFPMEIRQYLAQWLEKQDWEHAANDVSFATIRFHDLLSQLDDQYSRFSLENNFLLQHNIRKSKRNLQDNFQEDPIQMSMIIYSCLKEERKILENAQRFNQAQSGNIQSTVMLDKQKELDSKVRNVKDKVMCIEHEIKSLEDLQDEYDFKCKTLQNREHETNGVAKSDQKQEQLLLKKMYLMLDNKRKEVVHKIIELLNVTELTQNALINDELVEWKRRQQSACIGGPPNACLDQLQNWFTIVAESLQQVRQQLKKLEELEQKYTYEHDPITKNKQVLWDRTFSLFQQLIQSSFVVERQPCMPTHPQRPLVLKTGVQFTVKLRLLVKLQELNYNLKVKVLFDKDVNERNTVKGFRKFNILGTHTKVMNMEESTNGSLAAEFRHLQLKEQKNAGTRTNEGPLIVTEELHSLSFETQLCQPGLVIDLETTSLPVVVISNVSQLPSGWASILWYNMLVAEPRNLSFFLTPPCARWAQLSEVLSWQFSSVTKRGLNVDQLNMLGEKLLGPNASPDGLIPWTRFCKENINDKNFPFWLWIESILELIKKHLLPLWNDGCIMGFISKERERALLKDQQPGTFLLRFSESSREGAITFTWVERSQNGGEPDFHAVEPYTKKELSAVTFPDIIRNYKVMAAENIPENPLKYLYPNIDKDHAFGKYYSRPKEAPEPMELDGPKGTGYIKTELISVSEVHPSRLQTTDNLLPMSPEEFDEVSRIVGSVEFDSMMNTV

DLD-1 [5] = experiment: Inhibition of TNF-alpha/IFN-gamma/IL-1beta-induced human CXCL10 (972 bp) promoter activity expressed in human DLD1 cells assessed as CXCL10 gene expression at 27.5 uM after 5 hrs by RT-PCR method relative to untreated-control
Procedure, shortened: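 Cells starved 16 h (0.5% FCS), compound pretreatment 1 h, then TNF-α 10 ng/mL/IFN-γ 10 ng/mL/IL-1β 5 ng/mL for 5 h. Total RNA analysed by two-step qRT-PCR for cxcl10, gapdh-corrected (Pfaffl); induced vs uninduced and treated-induced vs untreated-induced (100%).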

[6] = biological target: T2, Nuclear factor NF-kappa-B complex (Homo sapiens) (UniProt Q00653+P19838+Q04206); experiment: Inhibition of NF-kappaB (unknown origin) expressed human DLD1 cells assessed as reduction in TNF-alpha gene expression pretreated at 13.75 uM for 1 hr by RT-PCR method relative to untreated-control; settings: DLD-1
T2 sequence (P19838 whole entry, looked up): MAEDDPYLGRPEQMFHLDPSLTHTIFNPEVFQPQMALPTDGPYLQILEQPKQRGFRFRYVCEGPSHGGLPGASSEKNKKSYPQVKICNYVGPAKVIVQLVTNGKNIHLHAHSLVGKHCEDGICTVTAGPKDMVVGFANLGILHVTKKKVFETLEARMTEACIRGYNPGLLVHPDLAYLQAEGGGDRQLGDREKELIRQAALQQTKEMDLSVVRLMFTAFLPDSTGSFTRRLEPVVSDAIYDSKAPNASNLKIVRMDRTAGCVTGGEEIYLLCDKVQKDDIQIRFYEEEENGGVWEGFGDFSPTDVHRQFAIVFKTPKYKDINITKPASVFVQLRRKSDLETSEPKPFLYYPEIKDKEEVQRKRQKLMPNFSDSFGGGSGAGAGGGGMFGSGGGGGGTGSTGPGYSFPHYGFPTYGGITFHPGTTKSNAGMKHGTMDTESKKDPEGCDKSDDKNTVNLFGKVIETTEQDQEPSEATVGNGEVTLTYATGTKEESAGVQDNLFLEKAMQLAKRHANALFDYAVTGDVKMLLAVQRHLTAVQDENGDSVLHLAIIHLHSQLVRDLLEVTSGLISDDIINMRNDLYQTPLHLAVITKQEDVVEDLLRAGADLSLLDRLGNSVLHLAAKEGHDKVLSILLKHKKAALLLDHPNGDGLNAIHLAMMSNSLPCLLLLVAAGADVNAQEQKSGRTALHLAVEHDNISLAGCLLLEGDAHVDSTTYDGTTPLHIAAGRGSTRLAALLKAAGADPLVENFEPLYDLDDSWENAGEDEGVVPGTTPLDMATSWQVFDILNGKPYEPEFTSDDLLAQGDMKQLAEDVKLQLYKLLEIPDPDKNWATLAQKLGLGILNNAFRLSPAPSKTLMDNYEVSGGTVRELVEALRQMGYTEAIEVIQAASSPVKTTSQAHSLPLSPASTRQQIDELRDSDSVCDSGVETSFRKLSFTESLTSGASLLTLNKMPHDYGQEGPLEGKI
T2 sequence (Q00653 whole entry, looked up): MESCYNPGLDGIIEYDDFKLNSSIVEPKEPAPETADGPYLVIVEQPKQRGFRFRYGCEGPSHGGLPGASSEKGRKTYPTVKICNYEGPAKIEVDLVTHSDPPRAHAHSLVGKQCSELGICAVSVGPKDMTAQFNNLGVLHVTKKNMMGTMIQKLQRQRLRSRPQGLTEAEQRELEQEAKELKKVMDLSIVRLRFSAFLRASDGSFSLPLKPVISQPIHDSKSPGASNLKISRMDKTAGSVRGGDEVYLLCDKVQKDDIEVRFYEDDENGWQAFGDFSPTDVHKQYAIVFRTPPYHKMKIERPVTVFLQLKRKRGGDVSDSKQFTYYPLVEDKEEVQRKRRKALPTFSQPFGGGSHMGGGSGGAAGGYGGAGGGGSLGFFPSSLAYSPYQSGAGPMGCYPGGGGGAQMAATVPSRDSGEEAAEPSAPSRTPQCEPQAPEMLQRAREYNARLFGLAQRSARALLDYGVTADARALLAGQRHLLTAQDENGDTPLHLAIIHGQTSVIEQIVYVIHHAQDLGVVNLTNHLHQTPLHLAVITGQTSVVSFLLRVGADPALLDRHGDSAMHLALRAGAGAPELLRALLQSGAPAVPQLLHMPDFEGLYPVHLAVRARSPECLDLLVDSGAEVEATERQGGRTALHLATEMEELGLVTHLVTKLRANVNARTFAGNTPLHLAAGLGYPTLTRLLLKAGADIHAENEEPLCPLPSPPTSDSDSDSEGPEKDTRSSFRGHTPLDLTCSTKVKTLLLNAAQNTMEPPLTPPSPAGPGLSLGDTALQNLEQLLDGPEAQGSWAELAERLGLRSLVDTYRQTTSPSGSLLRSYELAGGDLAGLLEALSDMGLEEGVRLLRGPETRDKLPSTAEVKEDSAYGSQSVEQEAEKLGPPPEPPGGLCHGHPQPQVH
T2 sequence (Q04206 whole entry, looked up): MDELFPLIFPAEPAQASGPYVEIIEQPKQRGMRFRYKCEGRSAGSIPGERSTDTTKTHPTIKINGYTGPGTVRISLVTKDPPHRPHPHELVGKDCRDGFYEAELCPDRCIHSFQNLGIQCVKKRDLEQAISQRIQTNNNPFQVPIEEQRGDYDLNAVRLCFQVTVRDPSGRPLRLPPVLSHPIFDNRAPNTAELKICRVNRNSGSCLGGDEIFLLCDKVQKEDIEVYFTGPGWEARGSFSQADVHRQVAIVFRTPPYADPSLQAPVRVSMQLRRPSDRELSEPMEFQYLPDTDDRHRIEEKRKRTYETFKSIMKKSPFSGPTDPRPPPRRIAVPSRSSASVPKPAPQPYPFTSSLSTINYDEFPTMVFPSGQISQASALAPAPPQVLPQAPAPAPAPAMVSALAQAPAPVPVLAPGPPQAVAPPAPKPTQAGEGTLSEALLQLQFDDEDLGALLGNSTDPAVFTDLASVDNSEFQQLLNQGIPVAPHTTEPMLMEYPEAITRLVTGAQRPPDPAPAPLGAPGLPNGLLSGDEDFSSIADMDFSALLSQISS
Procedure, shortened: (§3)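 DLD-1 seeded 5×10^5 cells/mL, grown 24 h, starved 16 h in 0.5% FCS, pretreated with compound 1 h, then stimulated with 10 ng/mL TNF-α, 10 ng/mL IFN-γ, 5 ng/mL IL-1β for 5 h. tnf-α, il-1β, inos mRNA by two-step qRT-PCR, Pfaffl relative quantification, normalised to gapdh; stimulated-untreated control = 100%. Mean ± SEM, three independent experiments.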

[7] = biological target: T2, Nuclear factor NF-kappa-B complex (Homo sapiens); experiment: Inhibition of NF-kappaB (unknown origin) expressed human DLD1 cells assessed as reduction in IL1-beta gene expression pretreated at 13.75 uM for 1 hr by RT-PCR method relative to untreated-control; settings: DLD-1; procedure, shortened: as §3
[8] = biological target: T2, Nuclear factor NF-kappa-B complex (Homo sapiens); experiment: Inhibition of NF-kappaB (unknown origin) expressed human DLD1 cells assessed as reduction in iNOS gene expression pretreated at 13.75 uM for 1 hr by RT-PCR method relative to untreated-control; settings: DLD-1; procedure, shortened: as §3
[9] = biological target: T1, Signal transducer and activator of transcription 1-alpha/beta (Homo sapiens); experiment: Inhibition of Stat1 (unknown origin) expressed human DLD1 cells assessed as reduction in IL1-beta gene expression pretreated at 13.75 uM for 1 hr by RT-PCR method relative to untreated-control; settings: DLD-1; procedure, shortened: as §3
[10] = biological target: T1, Signal transducer and activator of transcription 1-alpha/beta (Homo sapiens); experiment: Inhibition of Stat1 (unknown origin) expressed human DLD1 cells assessed as reduction in TNF-alpha gene expression pretreated at 13.75 uM for 1 hr by RT-PCR method relative to untreated-control; settings: DLD-1; procedure, shortened: as §3
[11] = biological target: T1, Signal transducer and activator of transcription 1-alpha/beta (Homo sapiens); experiment: Inhibition of Stat1 (unknown origin) expressed in human DLD1 cells assessed as reduction in iNOS gene expression pretreated at 13.75 uM for 1 hr by RT-PCR method relative to untreated-control; settings: DLD-1; procedure, shortened: as §3
[12] = Cytotoxicity against human DLD1 cells up to 50 uM after 48 hrs by XTT assay; settings: dld-1, 48 h
Procedure, shortened: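 DLD-1 cells (RPMI 1640, 25 mM HEPES, 10% FCS, 37 °C, 5% CO2) exposed to compound for 48 h; viability read as XTT reduction to coloured formazan.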

DLD-1 [13] = experiment: Inhibition of TNF-alpha/IFN-gamma/IL-1beta-induced human CXCL10 (972 bp) promoter activity expressed in human DLD1 cells assessed as reduction in CXCL10 expression pretreated at 27.5 uM for 1 hr prior to 16 hrs cytokine challenge by proteome profiling method relative to untreated-control
Procedure, shortened: (§4)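 DLD-1 starved 16 h in 0.5% FCS, seeded 5×10^6 cells/mL, pretreated 1 h with compound, then stimulated 16 h with 10 ng/mL TNF-α, 10 ng/mL IFN-γ, 5 ng/mL IL-1β. Supernatant cytokines/chemokines detected on Human Cytokine Array Panel A antibody array.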

DLD-1 [14] = experiment: Inhibition of TNF-alpha/IFN-gamma/IL-1beta-induced human CXCL10 (972 bp) promoter activity expressed in human DLD1 cells assessed as reduction in MIF expression pretreated at 27.5 uM for 1 hr prior to 16 hrs cytokine challenge by proteome profiling method relative to untreated-control; procedure, shortened: as §4
DLD-1 [15] = experiment: Inhibition of TNF-alpha/IFN-gamma/IL-1beta-induced human CXCL10 (972 bp) promoter activity expressed in human DLD1 cells assessed as reduction in IL8 expression pretreated at 27.5 uM for 1 hr prior to 16 hrs cytokine challenge by proteome profiling method relative to untreated-control; procedure, shortened: as §4
DLD-1 [16] = experiment: Inhibition of TNF-alpha/IFN-gamma/IL-1beta-induced human CXCL10 (972 bp) promoter activity expressed in human DLD1 cells assessed as reduction in CXCL1 expression pretreated at 27.5 uM for 1 hr prior to 16 hrs cytokine challenge by proteome profiling method relative to untreated-control; procedure, shortened: as §4
DLD-1 [17] = experiment: Inhibition of TNF-alpha/IFN-gamma/IL-1beta-induced human CXCL10 (972 bp) promoter activity expressed in human DLD1 cells assessed as reduction in IL1-beta expression pretreated at 27.5 uM for 1 hr prior to 16 hrs cytokine challenge by proteome profiling method relative to untreated-control; procedure, shortened: as §4
DLD-1 [18] = experiment: Inhibition of TNF-alpha/IFN-gamma/IL-1beta-induced human CXCL10 (972 bp) promoter activity expressed in human DLD1 cells assessed as reduction in IL-27 expression pretreated at 27.5 uM for 1 hr prior to 16 hrs cytokine challenge by proteome profiling method relative to untreated-control; procedure, shortened: as §4
DLD-1 [19] = experiment: Inhibition of TNF-alpha/IFN-gamma/IL-1beta-induced human CXCL10 (972 bp) promoter activity expressed in human DLD1 cells assessed as reduction in TNF-alpha expression pretreated at 27.5 uM for 1 hr prior to 16 hrs cytokine challenge by proteome profiling method relative to untreated-control; procedure, shortened: as §4
DLD-1 [20] = experiment: Inhibition of TNF-alpha/IFN-gamma/IL-1beta-induced human CXCL10 (972 bp) promoter activity expressed in human DLD1 cells assessed as reduction in CXCL10 expression pretreated at 131.5 uM for 1 hr prior to 16 hrs cytokine challenge by proteome profiling method relative to untreated-control; procedure, shortened: as §4

## CCCCCC(=O)O[C@@H]1C=C2COC(=O)C2(O)[C@@]2(C)CCCC(C)(C)[C@H]12 (stereo not given in full)
[1]
  IC50: 12.4 µM
DLD-1 [2]
  inhibition: Dose-dependent effect
[3]
  IC50: 14.3 µM
[4]
  inhibition: Dose-dependent effect
DLD-1 [5]
  inhibition: Active
[6]
  inhibition: Active
[7]
  inhibition: Active
[8]
  inhibition: Active
[9]
  inhibition: Active
[10]
  inhibition: Active
[11]
  inhibition: Active
[12]
  Activity: Non-toxic
DLD-1 [13]
  inhibition: Active
DLD-1 [14]
  inhibition: Active
DLD-1 [15]
  inhibition: Active
DLD-1 [16]
  inhibition: Active
DLD-1 [17]
  inhibition: Active
DLD-1 [18]
  inhibition: Active
DLD-1 [19]
  inhibition: Active
DLD-1 [20]
  inhibition: Active
